In ChEMBL document CHEMBL1128687, “5-Methyl-6-phenyl-1,3,5,6-tetrahydro-3,6-methano-1,5-benzodiazocine-2,4-dione (BA 41899): representative of a novel class of purely calcium-sensitizing agents” (J Med Chem, 1995):
Activity calls are given as the source filed them. The rule behind the calls is not given here.

How the values were obtained:
[1] = species on record: Sus scrofa; experiment: Increase in isometric force of porcine myocardial skinned fibers at 30 uM; format: functional
[2] = species on record: Sus scrofa; experiment: Effect on porcine myocardial skinned fibers at 1-100 uM (ineffective); format: functional
[3] = species on record: Cavia porcellus; experiment: Positive inotropic effect, increased isometric tension on guinea pig heart; format: functional
Summary of the method: (§1)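 Left atria from urethane-anaesthetized guinea pigs in Krebs–Henseleit medium at 32 °C, electrically stimulated isometrically at 2.5 s⁻¹ (also 0.25 s⁻¹); compound applied at 1–100 μM after equilibration, exposure up to 60 min; twitch force recorded, EC50 as concentration giving half-maximal effect.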

[4] = species on record: Sus scrofa; experiment: Reduced [Ca2+] activated force development on porcine skinned myocardial fibers at 100 uM; format: functional; parameters: scale not given: the % may be the effect or the level left
[5] = species on record: Sus scrofa; experiment: Increase in [Ca2+] activated force in porcine myocardial skinned fibers; format: functional, Myocardium
[6] = species on record: Sus scrofa; experiment: Maximal activation of porcine myocardial skinned fibers at 40 uM free [Ca2+] without compound; format: functional
[7] = species on record: Sus scrofa; experiment: Maximal activation of porcine myocardial skinned fibers at 40 uM [Ca2+] with 100 uM compound; format: functional
[8] = species on record: Sus scrofa; experiment: Increased [Ca2+] activated force in porcine myocardial skinned fibers; format: functional; details: Myocardium
[9] = species on record: Cavia porcellus; experiment: Inotropic effect at 100 uM; Loses most of its inotropic activity due to resting tension; format: functional; summary of the method: as §1
[10] = species on record: Cavia porcellus; experiment: Inhibition of desmethoxyverapamil binding to Sarcolemmal Ca+2 channel (No effect)
[11] = biological target: Beta-1 adrenergic receptor (Cavia porcellus) (UniProt B0FL73); experiment: Effect against Beta-1 adrenergic receptor using dehydroalprenolol as ligand; No effect
[12] = species on record: Cavia porcellus; experiment: Activating effect on Sarcolemmal Ca+2 channel uptake was determined; format: functional
[13] = biological target: T1, Alpha-1A adrenergic receptor (Homo sapiens) (UniProt P35348); experiment: Effect against Alpha-1 adrenergic receptor using prazosin as ligand; No effect; details: Cavia porcellus
T1 sequence (whole entry): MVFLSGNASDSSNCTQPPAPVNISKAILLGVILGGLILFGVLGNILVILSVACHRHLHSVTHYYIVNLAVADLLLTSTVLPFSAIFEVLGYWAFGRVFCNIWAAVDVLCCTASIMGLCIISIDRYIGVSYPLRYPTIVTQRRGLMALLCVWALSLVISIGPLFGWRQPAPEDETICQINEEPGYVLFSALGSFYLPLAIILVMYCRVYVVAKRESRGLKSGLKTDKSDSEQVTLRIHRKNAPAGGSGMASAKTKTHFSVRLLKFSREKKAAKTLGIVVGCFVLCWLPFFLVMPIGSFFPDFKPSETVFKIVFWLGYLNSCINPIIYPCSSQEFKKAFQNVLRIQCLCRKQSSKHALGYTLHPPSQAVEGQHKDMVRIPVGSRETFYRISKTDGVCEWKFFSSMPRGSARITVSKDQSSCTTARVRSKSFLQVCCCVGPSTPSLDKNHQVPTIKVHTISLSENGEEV

[14] = biological target: T2, Alpha-2A adrenergic receptor (Homo sapiens) (UniProt P08913); experiment: Effect against Alpha-2 adrenergic receptor using clonidine as ligand; No effect; details: Cavia porcellus
T2 sequence (whole entry): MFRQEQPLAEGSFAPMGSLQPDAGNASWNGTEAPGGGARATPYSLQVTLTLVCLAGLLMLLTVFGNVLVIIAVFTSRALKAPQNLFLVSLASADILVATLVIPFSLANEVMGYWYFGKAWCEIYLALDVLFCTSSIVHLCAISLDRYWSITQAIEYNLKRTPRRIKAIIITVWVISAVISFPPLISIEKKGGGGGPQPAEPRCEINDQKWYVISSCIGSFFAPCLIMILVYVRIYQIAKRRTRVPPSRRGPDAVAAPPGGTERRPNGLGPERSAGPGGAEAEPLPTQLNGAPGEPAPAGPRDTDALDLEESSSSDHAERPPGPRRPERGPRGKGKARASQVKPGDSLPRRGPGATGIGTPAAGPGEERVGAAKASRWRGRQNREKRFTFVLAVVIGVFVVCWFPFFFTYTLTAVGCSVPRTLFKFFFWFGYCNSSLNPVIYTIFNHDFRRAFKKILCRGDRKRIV

[15] = species on record: Cavia porcellus; experiment: Activating effect on Sarcolemmal Ca+2 ATPase was determined
[16] = species on record: Sus scrofa; experiment: Increased contractile response in skinned myocardial fibers in presence of 0.1-10 uM free [Ca2+]; format: functional; details: Myocardium
[17] = biological target: Phosphodiesterase 4 (Homo sapiens) (UniProt P27815+Q08499+Q07343+Q08493); experiment: Inhibition of Phosphodiesterase 4; format: protein assay; details: Cavia porcellus
[18] = biological target: Histamine H1 receptor (Cavia porcellus) (UniProt P31389); experiment: Effect against histamine H1 receptor; No effect
[19] = biological target: GABA-A receptor; anion channel (Homo sapiens) (UniProt P14867+P47870+P18507+P28472+P48169+Q99928+Q9UN88+P34903+O00591+O14764+Q8N1C3+P18505+P78334+P47869+P31644+Q16445); experiment: Binding affinity against GABA-A benzodiazepine receptor using flunitrazepam; format: protein-complex assay; details: Cavia porcellus
[20] = species on record: Sus scrofa; experiment: Increased [Ca2+] activated force in porcine myocardial skinned fibers (Not effective); format: functional, Myocardium
[21] = species on record: Sus scrofa; experiment: Increase in [Ca2+] activated force in porcine myocardial skinned fibers (ineffective); format: functional; details: Myocardium
[22] = species on record: Sus scrofa; experiment: Increase in isometric force in myocardial skinned fibres at 100 uM with free [Ca2+]; format: functional, Myocardium
[23] = species on record: Sus scrofa; experiment: Increase in isometric force of myocardial skinned fibres at 30 uM with free [Ca2+]; format: functional
[24] = species on record: Cavia porcellus; experiment: Reduced spontaneous beating frequency at 1-100 uM in guinea pig heart; format: functional
Summary of the method: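 Right atria from urethane-anaesthetized guinea pigs, mounted isometrically in Krebs–Henseleit medium at 32 °C; spontaneous sinus-node beating rate recorded over 1–100 μM compound; EC50 taken as concentration giving half-maximal effect.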

[25] = species on record: Sus scrofa; experiment: Increased [Ca2+] activated force in porcine myocardial skinned fibers by racemic mixture; format: functional; details: Myocardium

Beta-1 adrenergic receptor (Cavia porcellus), sequence (B0FL73 1-467): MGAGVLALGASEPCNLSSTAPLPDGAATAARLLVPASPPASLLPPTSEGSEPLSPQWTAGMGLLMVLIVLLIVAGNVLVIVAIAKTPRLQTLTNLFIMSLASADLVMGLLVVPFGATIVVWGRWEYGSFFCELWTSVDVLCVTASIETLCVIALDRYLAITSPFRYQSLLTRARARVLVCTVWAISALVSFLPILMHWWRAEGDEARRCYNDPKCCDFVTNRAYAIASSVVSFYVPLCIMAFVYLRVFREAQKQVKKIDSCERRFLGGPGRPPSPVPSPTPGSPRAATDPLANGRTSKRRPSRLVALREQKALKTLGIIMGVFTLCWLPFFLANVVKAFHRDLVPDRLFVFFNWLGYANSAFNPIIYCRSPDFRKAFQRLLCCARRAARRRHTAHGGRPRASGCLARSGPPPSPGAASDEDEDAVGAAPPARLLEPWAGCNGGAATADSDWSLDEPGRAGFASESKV
Histamine H1 receptor (Cavia porcellus), sequence (P31389 whole entry): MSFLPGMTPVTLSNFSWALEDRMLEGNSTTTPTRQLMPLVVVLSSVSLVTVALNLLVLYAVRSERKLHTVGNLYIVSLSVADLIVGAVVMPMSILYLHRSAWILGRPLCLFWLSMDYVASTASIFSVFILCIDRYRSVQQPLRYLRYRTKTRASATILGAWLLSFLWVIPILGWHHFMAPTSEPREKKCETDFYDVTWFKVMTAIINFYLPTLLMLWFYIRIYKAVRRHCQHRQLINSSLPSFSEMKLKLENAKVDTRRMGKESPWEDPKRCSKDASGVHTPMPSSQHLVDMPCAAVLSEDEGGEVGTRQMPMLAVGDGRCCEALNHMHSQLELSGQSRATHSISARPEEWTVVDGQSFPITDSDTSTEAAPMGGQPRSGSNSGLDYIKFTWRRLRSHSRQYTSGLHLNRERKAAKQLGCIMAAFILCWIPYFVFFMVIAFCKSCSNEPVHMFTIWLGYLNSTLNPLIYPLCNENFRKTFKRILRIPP

COc1ccc(C(=O)N2CCCc3cc(C4=NNC(=O)SC4C)ccc32)cc1OC (centres undefined)
Effect [1]: 400%

CN1C(=O)C2(c3ccccc3)CC1C(=O)Nc1ccccc12 (centres undefined)
Effect [2]: inactive

CN1C(=O)C2(c3ccccc3)CC1NC(=O)c1ccccc12 (centres undefined)
Effect [2]: inactive

CN1C(=O)C2CC1(c1ccccc1)c1ccccc1C(=O)N2 (centres undefined)
Effect [2]: inactive

CN1C(=O)C2CC1(c1ccccc1)c1ccccc1NC2=O (single isomer, unassigned; (+)) [listing 1 of 2 here]
EC50 [3]: 8 µM
Effect [3]: 40%
Effect [4]: 17%
Effect [5]: 280%
EC50 [6]: 3 µM
EC50 [7]: 0.3 µM
EC50 [8]: 10 µM

CN1C(=O)C2CC1(c1ccccc1)c1ccccc1NC2=O (single isomer, unassigned; (+)) [listing 2 of 2 here]
Activity [9]: inactive
Effect [10]: inactive
Effect [11]: inactive
Effect [12]: inactive
Effect [13]: inactive
Effect [14]: inactive
Effect [15]: inactive
Effect [16]: Active
Effect [17]: inactive
Effect [18]: inactive
Effect [19]: inactive

CN1C(=O)C2CC1(c1ccccc1)c1ccccc1NC2=O (single isomer, unassigned; (-)) [listing 1 of 2 here]
EC50 [20]: Not Active

CN1C(=O)C2CC1(c1ccccc1)c1ccccc1NC2=O (single isomer, unassigned; (-)) [listing 2 of 2 here]
Effect [21]: inactive

CN1C(=O)C2CC1(c1ccccc1)c1ccccc1NC2=O (stereo in doubt)
EC50 ([3]; Cavia porcellus, Heart): 15 µM
Effect [22]: 60%
Effect [23]: 60%
Reduction [24]: 55%
EC50 [25]: 20 µM
